assay: Toxicity liver stage against HepG2, at 10uM; type: cell-based; set-up: test concentration 10 uM, cell line HepG2-A16-CD81EGFP; settings: human, HepG2-A16-CD81EGFP cells; read-out: INHIBITION
How it was run: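 Uninfected HepG2-A16-CD81EGFP cells, 3 × 10^3 per well, 1536-well, plated on prespotted compound at 10 μM final, parasite-free screening media added to match infected plates; puromycin 10 μM positive, DMSO 0.5% negative; run in parallel with 48 h PbLuc assay at 37 °C, 5% CO2; viability by CellTiter-Glo luminescence, normalized to controls.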

Row | Structure (SMILES) | cytotoxicity at 10 µM [%]
1 | CCOc1nn(CC)cc1-c1nnc(SCc2ccccn2)n1C | -2.95
2 | COc1ccc(F)cc1S(=O)(=O)N1CCN(CCn2ccnc2)CC1 | -7.72
3 | Cn1cc(CN2CC3(CCN(Cc4ccsc4)C3)C2)cn1 | -0.182
4 | CCS(=O)(=O)N1CC[C@H]2O[C@H](c3nc(C)no3)CC[C@H]21 | 6.73
5 | CCCOC1Sc2nnc(C)n2N=C1c1ccccc1 (stereo not given) | 1.57
6 | CC(=O)N1CCCC1CCc1ccc(Cl)nn1 (stereo not given) | 3.39
7 | Cc1nc(CN2CCCC(c3cnccn3)C2)cs1 (stereo not given) | -4.18
8 | Cc1cccc(CNC(=O)CC2CCN(Cc3ccccn3)CC2)n1 | 10.1
9 | Cn1nc(C2CC2)cc1C(=O)N1CCC(c2nnsc2S(C)(=O)=O)CC1 | -0.81
10 | COc1ccc2c(c1)C(=O)NC1(CC2)CCN(Cc2ccccn2)C1 (stereo not given) | 4.51
11 | CN(C1CCCN(c2ccccn2)C1)S(=O)(=O)N1CCOCC1 (stereo not given) | 8.09
12 | CCN1CCCC1CNCc1cc2cc(OC)c(OC)cc2[nH]c1=O (stereo not given) | 2.63
13 | Cc1ccc(N2CCOC(C)(C(=O)N(C)C)C2)nn1 (stereo not given) | -4.43
14 | COc1ncc(CN(C)C2CCN(C(C)C)CC2)cn1 | 5.15
15 | O=C(NCc1ccccn1)c1cnc(C2CCCN2)cn1 (stereo not given) | 3.62
16 | COc1ccccc1-c1ccccc1CC1(C(=O)O)CCNCC1 | -0.782
17 | Cc1cc(C2CCCCN2C(=O)c2cccn2C)nc2nccn12 (stereo not given) | -17.6
18 | Cc1cc(C(N)=O)nc(C2(C)CCCN2Cc2cnn(C)c2)n1 (stereo not given) | -23.6
19 | CNc1cc(C2CCCN(Cc3ccccc3OCC(=O)O)C2)ccn1 (stereo not given) | -24.8
20 | CNCC(=O)N1CCCCC1c1nccc(C)n1 (stereo not given) | -15.4
21 | CC(=O)N1CCN(c2cc(CCNC(=O)C(C)C)nc(C3CC3)n2)CC1 | -21.3
22 | O=C(c1ccc(=O)[nH]n1)N1CCCC1C1CCCC1 (stereo not given) | -7.09
23 | NC(=O)N1CCC(NCc2cc(C(F)(F)F)ccc2Cl)CC1 | -0.651
24 | O=C(CCc1nnc(-c2ccccc2)o1)N1CCCC1c1ccccn1 (stereo not given) | -5.82
25 | CC1CS(=O)(=O)CCN1Cc1ccccc1OCC(F)(F)F (stereo not given) | -4.86
26 | CC(C)n1nc2c(cc1=O)CN(CC1CCCCO1)CC2 (stereo not given) | 14.5
27 | CCc1nnc(CN2CCc3ccc(S(N)(=O)=O)cc32)o1 | 1.41
28 | COC(=O)c1ccoc1CN(C)CC(=O)NC1CCS(=O)(=O)C1 (stereo not given) | -14.2

Row | Structure (SMILES) | cytotoxicity at 10 µM [%]
29 | Cc1cc(S(=O)(=O)N2CCOCC2C#N)ccc1F (stereo not given) | 57.3
30 | Cc1noc(C)c1CCCNC(=O)Nc1cccc([S+](C)[O-])c1 (stereo not given) | -0.595
31 | CC(C)c1nc2cc(NC(=O)Cn3ccc(=O)[nH]c3=O)ccc2o1 | 1.73
32 | O=C(NCCNc1ccccn1)NC1CCCC1 | -5.81
33 | COCc1nc(C(=O)OCC2CCN(c3ccccc3)C2)cs1 (stereo not given) | -1.31
34 | CC(NC(=O)N1CCc2ccccc21)c1nncn1C (stereo not given) | -5.3
35 | COc1cc(C(C)NCc2c[nH]nc2C)ccc1OCCO (stereo not given) | -7.47
36 | Cc1cccc(OC(C)C(=O)NCC2(N(C)C)CCCC2)c1 (stereo not given) | -13.4
37 | COCC(NC(=O)c1ccoc1C)c1cccc(C(F)(F)F)c1 (stereo not given) | -5.95
38 | O=C(NCCN1CCOCC1)N(CCCO)C1CCCc2ccccc21 (stereo not given) | -9.69
39 | COc1ccc(CNC(=O)NC(C)(CO)C2CC2)c(C(F)(F)F)c1 (stereo not given) | 8.48
40 | O=C(NCCCOCc1ccco1)c1cccnc1N1CCOCC1 | -8.5
41 | N#Cc1nccnc1N1CCC(c2nc(C(F)(F)F)c[nH]2)CC1 | 4.25
42 | COCCCNC(=O)Nc1cccc2ncccc12 | -4.84
43 | NC(=O)CCn1ccc(NC(=O)C2(c3ccc(F)cc3)CCC2)n1 | -1.03
44 | CCn1c(C)cc(C(=O)NCc2ccc(CS(C)(=O)=O)cc2)c1C | -16.9
45 | Cc1cccc(C(=O)N2CCCC2c2c(C)n[nH]c2C)c1 (stereo not given) | 8.58
46 | CC(=O)NCCCSCCOc1cccc(C#N)c1 | 11.4
47 | CCc1nnsc1C(=O)N1CCN(CC(O)CC)CC1 (stereo not given) | -6.06
48 | COc1c(C)cnc(CN(C)C(=O)c2cccc(NC(N)=O)c2)c1C | -8.94
49 | COc1cccc(F)c1C(C)NC(=O)NCc1cc(C(C)C)no1 (stereo not given) | 4.25
50 | CNS(=O)(=O)c1ccc(CNC(=O)N(C)CC(C)C)cc1 | 1.08
51 | CNC(=O)c1ccc(S(=O)(=O)NCCc2ccccn2)cc1 | -14.3
52 | c1ccc2sc(NCC3(N4CCOCC4)CCSC3)nc2c1 (stereo not given) | 0.375
53 | O=C(c1c(F)cc(Br)cc1F)N1CCc2cnccc21 | -10.1
54 | CCc1noc(CN(CC(=O)N2CCCCC2)c2cccc(C)c2)n1 | -6.61
55 | CCc1nc(CNc2ccc(F)c(F)c2)no1 | 5.49

Source: ChEMBL document CHEMBL4513216, “Probing the Open Global Health Chemical Diversity Library for Multistage-Active Starting Points for Next-Generation Antimalarials” (ACS Infect Dis, 2020)
